The record followed here is ChEMBL document CHEMBL1158063, “Awajanomycin, a Cytotoxic gamma-lactone-delta-lactam metabolite from marine-derived Acremonium sp. AWA16-1” (J Nat Prod, 2006).

For experiment [1], the system named is A549. Put plainly: Cytotoxicity against human A549 cells after 72 hrs by alamar blue assay. The class given is functional, cell-based. The following applies: A549, 72 h. The gist of the method: (§1)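 A549 lung adenocarcinoma cells in DMEM with 10% FBS were seeded at 8 × 10^3 cells/well and preincubated 14 h at 37 °C under 5% CO2. Serially diluted samples were then added for 72 h. Alamar Blue was added for a further 4 h, and viability was read as absorbance at 590 nm.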

The test system of another experiment is Escherichia coli. Put plainly: Antimicrobial activity against Escherichia coli IFO 3301 at 50 ug/disk after 48 hrs by paper disk method. The class given is functional, organism-based. The gist of the method: (§2)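 Paper disk diffusion on nutrient broth agar plates seeded with the test strain. Sample loaded at 50 µg per 6 mm disk, air-dried, and placed on the agar surface. Growth-inhibition zone measured after 48 h incubation at 30 °C.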

The test system of another experiment is Bacillus subtilis. Description: Antimicrobial activity against Bacillus subtilis IFO 3134 at 50 ug/disk after 48 hrs by paper disk method. The experiment is classed as functional, organism-based. The gist of the method:
as §2

A further experiment has as its system Staphylococcus aureus. Description: Antimicrobial activity against Staphylococcus aureus IFO 12732 at 50 ug/disk after 48 hrs by paper disk method. The class given is functional, organism-based. The gist of the method:
as §2

The test system of experiment [2] is Leeuwenhoekiella marinoflava. Put plainly: Antimicrobial activity against Cytophaga marinoflava IFO 14170 at 50 ug/disk after 48 hrs by paper disk method. The class given is functional, organism-based. The gist of the method:
(§3)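 Paper disk method on marine broth agar seeded with the marine strain. Each 6 mm disk was loaded with 50 µg sample, air-dried, and laid on the plate. Inhibition zone read after 48 h at 30 °C.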

A further experiment relates to Alphaproteobacteria. Description: Antimicrobial activity against Alphaproteobacteria MBIC3368 at 50 ug/disk after 48 hrs by paper disk method. The class given is functional, organism-based. The gist of the method: as §3
For the next experiment, the system named is Candida albicans. Put plainly: Antimicrobial activity against sCandida albicans IFO 1060 at 50 ug/disk after 48 hrs by paper disk method. The experiment is classed as functional, organism-based. The gist of the method: as §2
The subject of a further experiment is Salinivibrio costicola. Put plainly: Antimicrobial activity against sSalinivibrio costicola ATCC 33508 at 50 ug/disk after 48 hrs by paper disk method. The experiment is classed as functional, organism-based. The gist of the method: as §3
The test system of experiment [3] is A549. Put plainly: Cytotoxicity against human A549 cells after 72 hrs up to 125 ug/mL by alamar blue assay. The experiment is classed as functional, cell-based. The gist of the method:
as §1

Converted amounts (≈) assume the structure as drawn. The source made the active and inactive calls. No cut-off for these calls is given here.

What is called IC50 is the midpoint of a concentration-inhibition curve. The low end stands for greater potency, the high end for weaker potency. In the experiment with A549 [1], `CCCCCCCC(O)/C=C/[C@@H]1[C@H](O)[C@@H](C)NC(=O)[C@]1(O)CO` (some centres undefined) registered an IC50 of 46.4 µg/mL (≈ 141 µM). Further, the outcome (in the experiment on Escherichia coli; in the experiment on Bacillus subtilis; in the experiment with Staphylococcus aureus; in experiment [2]; in the experiment on Alphaproteobacteria; in the experiment on Candida albicans) was inactive. Besides, the result in the experiment on Salinivibrio costicola was inactive.
On to `CCCCCCCC(O)/C=C/[C@@H]1[C@@H]2OC(=O)[C@@]1(O)C(=O)N[C@@H]2C` (some centres undefined) [AWAJANOMYCIN], for which the IC50 in the experiment on A549 [1] was 27.5 µg/mL (≈ 84.5 µM). In addition, the outcome (with Escherichia coli; in the experiment with Bacillus subtilis; in the experiment on Staphylococcus aureus; in experiment [2]; with Alphaproteobacteria; with Candida albicans) was inactive. Moreover, in the experiment on Salinivibrio costicola, the result was inactive.
Consider `CCCCCCCC(O)/C=C/[C@@H]1[C@H](O)[C@@H](C)NC(=O)[C@]1(O)C(=O)O` (some centres undefined), for which the outcome (in the experiment with A549 [3]; in the experiment with Escherichia coli; in the experiment on Bacillus subtilis; in the experiment on Staphylococcus aureus; in [2]; in the experiment with Alphaproteobacteria) was inactive. Also, the outcome with Candida albicans and with Salinivibrio costicola was inactive.
